# Screening results deposited in PubChem BioAssay by several laboratories.
# Most compounds without a hit are left out; they make up all but 1.4% or so of the library.
# DAGLB inhibitor – diacylglycerol lipase beta (human) inhibition; hit rate 0.059% among 340,000; HEK293T DAGLB membrane lysate, EnzChek fluorogenic substrate; inhibition, % at 5.17 µM; AID 504411; Q8NCG7; in the data active = inhibition above about 34%;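 note: 0% = enzyme with vehicle and 100% = wells lacking enzyme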
# Target sequence (Q8NCG7 whole entry, looked up): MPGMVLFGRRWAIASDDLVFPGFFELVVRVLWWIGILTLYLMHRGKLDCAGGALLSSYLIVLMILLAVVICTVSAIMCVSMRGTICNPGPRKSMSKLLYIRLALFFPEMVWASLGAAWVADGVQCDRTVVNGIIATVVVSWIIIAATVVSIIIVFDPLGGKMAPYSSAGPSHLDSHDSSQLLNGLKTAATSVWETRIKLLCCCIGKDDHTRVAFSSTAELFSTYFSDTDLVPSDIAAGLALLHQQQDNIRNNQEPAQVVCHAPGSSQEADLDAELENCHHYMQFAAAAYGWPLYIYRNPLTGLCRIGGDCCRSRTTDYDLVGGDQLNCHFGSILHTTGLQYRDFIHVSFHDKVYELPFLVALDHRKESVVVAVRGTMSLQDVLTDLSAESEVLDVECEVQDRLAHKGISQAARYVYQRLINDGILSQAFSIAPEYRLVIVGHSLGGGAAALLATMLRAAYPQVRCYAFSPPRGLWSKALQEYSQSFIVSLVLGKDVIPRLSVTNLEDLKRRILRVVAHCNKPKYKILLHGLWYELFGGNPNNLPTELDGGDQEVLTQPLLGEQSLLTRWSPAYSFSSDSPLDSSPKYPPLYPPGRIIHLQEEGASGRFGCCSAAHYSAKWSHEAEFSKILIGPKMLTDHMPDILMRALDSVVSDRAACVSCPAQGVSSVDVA
# Tn6 DDE FP – DD(E)-Tn6 binding inhibition, primary FP screen; Fibrin DD(E) TRITC-Tn6 fluorescence polarization displacement; inhibition, % at 8.3 µM; hit rate 0.21% among 370,000; P02675;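 active = inhibition above a per-campaign cutoff: mean of compounds within control limits plus 3 SD, cut at about 15% in these data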;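 note: 0% = median of all compound wells on the plate and 100% = blocking peptide control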
# H9c2 protect – myocardial damage modulation in H9c2 cells; H9c2 cardiomyocytes, H2O2 injury protection, ATPLite, 2 h; protection from H2O2 cell death, % at 20 µM; AID 588492; hit rate 0.63% among 360,000;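 active = compounds giving at least 50% protection of heart cells from peroxide-induced death in the single-dose screen, raw or plate-pattern-corrected value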;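 note: 0% = DMSO wells with peroxide and 100% = DMSO wells without peroxide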
# MT1-MMP act inh – inhibitors of human MT1-MMP activation. P50281. hit rate 0.061% among 360,000. GFP/RFP ratio change, % at 20 µM. HT1080 RFP-PRO-GFP cells, GFP/RFP ratio fluorescence, overnight; percent of plate control window, DMSO zero;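 active = GFP/RFP ratio change of at least 30% with cell ATP level not reduced by more than half and red fluorescence within 50% of control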
#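 Test system: HT1080 cells expressing an RFP-PRO-GFP fluorescent reporter construct / Compound dosing: single-point 20 µM compound, 1% DMSO / Schedule: cells overnight before dosing, compound overnight, 37 °C, 5% CO2 / Evaluation: GFP/RFP fluorescence ratio / Control set: DMSO and RFP-L50D-GFP cell wells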
# H9c2 TAG inh – reduces triacylglycerol accumulation in H9c2 cells. inhibition, % at 12.5 µM. Nile Red lipid (TAG) fluorescence; cells loaded with 200 µM oleic acid. hit rate 0.66% among 230,000;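 active = pattern-corrected inhibition of lipid staining of at least 50% with the nuclear-stain viability signal not falling by more than 50%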;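 note: 0% = DMSO wells and 100% = triacsin C control wells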
# Tn7 DDE FP – inhibitors of Tn7 peptide binding to human fibrin DD(E). P02675. FP displacement of FITC-Tn7 peptide from fibrin DD(E); 0% = median of compound wells per plate. inhibition, % at 8.3 µM. hit rate 0.13% among 370,000;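 active = inhibition above the mean of compounds falling within the control limits plus 3 SD of them, cut at about 14% in these data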;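 note: 0% = plate median of compound wells and 100% = 10 µM Aha-Tn7 peptide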
#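 assay system = human clot-derived fibrin DD(E) complex | quantity = Fibrin-DD(E) at 2 µM final | timing = 10 min preincubation, 3 h with tracer, room temperature | signal = fluorescence polarization | measure = percent inhibition | benchmarks = high control wells with 10 µM unlabelled Aha-Tn7 peptide (full inhibition) | replicates = singlicate testing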
# Starred values were filed as active, the others as inactive; . = not tested or not shown.
SMILES,DAGLB inhibitor,Tn6 DDE FP,H9c2 protect,MT1-MMP act inh,H9c2 TAG inh,Tn7 DDE FP
CN(C)c1cccc(-c2nccc(N3CCC(C(N)=O)CC3)n2)c1,.,-5,.,.,.,-6
CCCC[C@H]1C2CC(OC(=O)Nc3ccccc3Cl)C(C2)[C@H]2CCCCN21 (some centres undefined),.,1,.,.,.,3
Cc1csc(SCc2nc3sc4c(c3c(=O)[nH]2)CCC4)n1,-4,3,52*,-3,-17,-7
CCOC(=O)CCS(=O)(=O)c1nc(-c2ccccc2)cc(C(F)(F)F)n1,-5,.,-34,2,74*,.
O=c1[nH]c2cc([N+](=O)[O-])ccc2c2ccccc12,6,-1,65*,-2,3,8
CCOC(=O)c1ccc(-c2ccc(C3Nc4ccccc4C(=O)N3O)o2)cc1 (centres undefined),5,4,59*,-1,13,-10
C[C@H]1Cn2nnc(-c3ccccc3)c2Cn2c3ccccc3c(=O)n21,.,-1,.,.,.,2
CC(C)(C)c1cc(Br)c(O)c(N=Nc2ccc(S(=O)(=O)N3CCOCC3)cc2)c1,27,3,-2,0,85*,5
C#CCOc1nc(Nc2cccc([N+](=O)[O-])c2)nc(OCC#C)n1,-3,1,56*,0,7,5
COc1cccc(N=Nc2ccc(O)c3ncccc23)c1,26,-4,14,23,.,-7
O=C(CSc1nnc(COc2ccc(Cl)cc2)n1Cc1ccco1)Nc1ccc(OCc2ccccc2)cc1,.,0,.,.,.,3
Cc1nn(-c2ccccc2)c(C)c1-c1cc(C(=O)N/N=C/c2ccc(O)cc2)[nH]n1,3,-13,56*,8,2,2
O=C(CN1CC(=O)Oc2ccccc21)OCC(=O)c1cccc(Br)c1,0,.,60*,-1,-5,.
Cc1ccc2nc(N3CCN(C(=O)c4ccc(F)cc4)CC3)c(C#N)cc2c1,-1,5,6,-6,.,0
CCOC(=O)c1nn(-c2cccc(OC)c2)c2nc(Nc3ccccc3)cc(=O)n12,3,1,52*,-13,.,-2
Cc1ccc(Cl)cc1NS(=O)(=O)c1ccccc1,0,13,3,5,-1,6
COc1ccc(Cc2nc3ccccc3n2CC(=O)N/N=C/c2ccc(C)cc2O)cc1OC,5,6,52*,0,.,2
N#CCSc1nc2cc(C(=O)N3CCC(C(N)=O)CC3)ccc2c2nc3ccccc3n12,-2,.,52*,-5,.,.
Cn1c(N=Nc2ccc(N3CCOCC3)cc2)[n+](C)c2ccccc21,3,2,-13,7,51*,-6
O=C(Nc1ccc2nc(-c3ccccc3)[nH]c2c1)c1ccco1,3,-13,5,8,18,0
O=C(CCSCCC(=O)NN=Cc1ccccc1O)NN=Cc1ccccc1O,-1,1,58*,3,-25,7
CN(CC(=O)Nc1ccc(F)cc1)C(=O)COC(=O)c1ccc(=O)n(Cc2ccccc2)n1,1,15,-3,-2,-1,56*
CNc1cc(-c2cccc(OC)c2F)nc2ccnn12,.,9,3,-3,2,9
O=C(CN1C2CCCC1CC(NC(=O)C1CCCCC1)C2)Nc1ccccc1C(F)(F)F (centres undefined),-6,-2,-4,-2,.,6
CN1C[C@]2(C=C3CCCCC3n3c(=O)n(-c4ccccc4)c(=O)n32)N(C(=O)OCc2ccccc2)C1=NC(=O)c1ccccc1 (some centres undefined),.,-6,.,.,.,-2
SMILES,DAGLB inhibitor,Tn6 DDE FP,H9c2 protect,MT1-MMP act inh,H9c2 TAG inh,Tn7 DDE FP
O=C(O)c1cccc(Nc2nc(-c3cccnc3)nc3ccccc23)c1,2,9,0,2,3,-1
COc1cc(C)c(S(=O)(=O)NCc2ccc3c(c2)OCO3)cc1C,2,-8,-9,2,0,3
COc1cccc2c(SCC(=O)N/N=C/c3ccc(O)cc3O)cc(C)nc12,0,-10,81*,-2,-18,5
COc1ccc2nc(NN=C(C)c3ccccn3)cc(C)c2c1,2,-4,-8,16,67*,2
c1ccc(-c2oc3ncnc(NCCN4CCOCC4)c3c2-c2ccccc2)cc1,-4,4,53*,-3,.,-3
O=c1[nH]c2ccccc2c2ccccc12,-1,7,71*,-2,-10,-3
C=CCN1[C@@H](C)COc2cccc(F)c2S1(=O)=O,.,2,.,.,.,-4
CSc1nc2ccc(Nc3nc(N4CCOCC4)nc(N4CCOCC4)n3)cc2s1,-2,-1,70*,-3,.,7
CCOC(=O)N1CCN(C(=O)C[C@H]2C[C@@]3(C(=O)OC)C(=C[C@H](C4CCCC4)O[C@@H]3C)N(Cc3ccco3)C2=O)CC1,.,0,.,.,.,-3
CC(CCN1CCC(C(O)(c2ccccc2)c2ccccc2)CC1)Oc1cc(F)cc(C#N)c1 (centres undefined),.,2,.,.,.,2
COc1ccc(OCC(=O)NCc2n[nH]c(=O)c3ccccc23)cc1,3,2,78*,-3,11,3
COCCn1c(C)cc(C(=O)COC(=O)c2ccc([N+](=O)[O-])o2)c1C,0,3,17,-6,44,-6
COc1cc(-c2cc(-c3ccc(O)cc3)nc(N)c2C#N)ccc1O,-3,-15,50*,8,16,-2
CC(Oc1cccc(Br)c1)C(=O)NNC(=O)c1ccccn1 (centres undefined),1,.,79*,10,-15,.
CCCc1nc2oc3c(Cl)ncnc3c2c2c1CCCC2,-2,0,-5,0,2,5
O=C(NC1CCCC1)C(c1ccccc1)n1c(-c2ccc3c(c2)CCO3)nc2ccccc21 (centres undefined),.,-6,.,5,.,-2
COc1ccc2[nH]c(=O)c(CN(Cc3ccco3)C(c3nnnn3Cc3ccccc3)C(C)C)cc2c1 (centres undefined),4,7,51*,-5,.,2
CC1(C(=O)N2CCC(CC3CC(c4ccc(Cl)cc4)=NO3)(C(=O)NCC3CCCCC3)CC2)CC1 (centres undefined),2,5,9,-4,13,-1
Cc1cccc(-c2cccc3[nH]c4c(c23)CCN2C(=O)[C@H]3[C@H](C)ON(C)[C@H]3C[C@@H]42)c1,.,-10,.,.,.,-8
COCCNc1nc(-c2ccccc2CO)c2sc(-c3ccccc3)cc2n1,.,.,8,-2,50*,.
COc1cccc2nc3c(C(=O)NCCN(C)C)cccc3cc12,-5,-3,3,5,116,-8
O[C@@H](Cc1ccccc1)[C@@H](/C=C/c1ccccc1)NCCc1ccccc1,.,-6,.,.,.,5
